Source: ChEMBL document CHEMBL1777791, “Protective effect of ε-viniferin on β-amyloid peptide aggregation investigated by electrospray ionization mass spectrometry” (Bioorg Med Chem, 2011)
Calls of active or inactive are those of the source. No cut-off for these calls is given here.

Experiments:
[1] = Inhibition of amyloid beta (25 to 35) fibril formation at 10 uM by UV-visible spectrometry analysis
In short: (§1)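 Aβ(25-35) stock (1 mM) prepared in sterile water at 4 °C by brief vortexing, then sonicated 10 min. Polyphenol stock 1 mg/mL in MeOH. Reaction used 10 mM phosphate buffer, pH 7.2, 100 µM peptide final and polyphenol at 5 or 10 µM final. Fibril formation followed by UV–visible spectrophotometry.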

[2] = Inhibition of amyloid beta (1 to 40) fibril formation at 5 uM by UV-visible spectrometry analysis
In short: (§2)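 Full-length Aβ stock (1 mM) prepared in sterile water at 4 °C by brief vortexing, then sonicated 10 min. Polyphenol stock 1 mg/mL in MeOH. Reaction used 10 mM phosphate buffer, pH 7.2, 50 µM peptide final and polyphenol at 5 or 10 µM final. Fibril formation followed by UV–visible spectrophotometry.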

[3] = Inhibition of amyloid beta (1 to 40) fibril formation at 10 uM by UV-visible spectrometry analysis; in short: as §2
[4] = Inhibition of amyloid beta (1 to 42) fibril formation at 10 uM by UV-visible spectrometry analysis; in short: as §2
[5] = Binding affinity to amyloid beta (1 to 40) assessed as non-covalent protein-compound complex formation at 10 uM using 35% methanol by electrospray ionization mass spectrometry analysis
In short: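 ESI ion-trap MS by direct infusion at 180 µL/h. Aβ(1-40) and compound mixed 1:1 molar (10 µM) in 35% methanol. Spectra recorded over m/z 150–2000 in positive and negative ion modes at normal scan resolution. Non-covalent complex ions identified.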

[6] = test system: PC-12; assay: Antiamyloidogenic activity in rat PC12 cells assessed as protection against amyloid beta (1 to 40)-induced cell death at 10 uM after 24 hrs by MTT assay; assay type: functional
In short: (§3)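 PC12 cells kept in DMEM-Glutamax with 15% heat-inactivated horse serum, 2.5% FBS and antibiotics at 37 °C, 10% CO2, on poly-D-lysine. Seeded 10,000 cells/well and grown 24 h. Aβ was preincubated with or without compound at 37 °C for 48 h, diluted in medium and added (Aβ final 10 µM). After 24 h, MTT 0.5 mg/ml for 3 h at 37 °C, DMSO solubilisation, A595. Read-out is % of control cells.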

[7] = test system: PC-12; assay: Antiamyloidogenic activity in rat PC12 cells assessed as protection against amyloid beta (25 to 35)-induced cell death at 10 uM after 24 hrs by MTT assay; assay type: functional; in short: as §3
[8] = Inhibition of amyloid beta (1 to 42) fibril formation at 5 uM by UV-visible spectrometry analysis; in short: as §2
[9] = Inhibition of amyloid beta (25 to 35) fibril formation by UV-visible spectrometry analysis; in short: as §1
[10] = test system: PC-12; assay: Cytotoxicity against rat PC12 cells up to 10 uM after 24 hrs by MTT assay; conditions: pc-12, 24 h
[11] = test system: PC-12; assay: Antiamyloidogenic activity in rat PC12 cells assessed as protection against amyloid beta (1 to 42)-induced cell death at 10 uM after 24 hrs by MTT assay; assay type: functional; in short: as §3

Structure (SMILES) | inhibition [1] | inhibition [2] | inhibition [3] | inhibition [4] | Activity [5] | Activity [6] | Activity [7] | inhibition [8] | IC50 [9] | Activity [10] | Activity [11]
Oc1ccc(/C=C/c2cc(O)cc(O)c2)cc1 | 63% | 22% | 52% | 61% |  |  |  |  |  |  | 
O=C(O)/C=C/c1ccc(O)cc1 |  |  |  |  | inactive |  |  |  |  |  | 
OC[C@H]1O[C@@H](Oc2cc(/C=C/c3ccc(O)cc3)c3c(c2)O[C@H](c2ccc(O)cc2)[C@H]3c2cc(O)cc(O)c2)[C@H](O)[C@@H](O)[C@@H]1O | 93% | 59% | 97% | 89% | Active | 79% | 80% | 70% | < 1000 nM | Non-toxic | 87%
